The values that follow come from ChEMBL document CHEMBL1681711, “Discovery of a potent, orally bioavailable pyrimidine VLA-4 antagonist effective in a sheep asthma model” (Bioorg Med Chem Lett, 2011).

For orientation: IC50 means the concentration that gives 50% inhibition. Usually bioavailability stands for the share of a dose that reaches the circulation, judged against a reference dose that is usually intravenous. For orientation: half-life means how long it takes for the measured level to halve.

Molecules are shown by their SMILES. Activity calls are given as the source filed them. The rule behind the calls is not given here.

For one data set, the target named is Integrin alpha-4/beta-1 (Homo sapiens, UniProt P05556+P13612). Nature of the data set: Inhibition of integrin alpha4beta1-mediated Jurkat cell adhesion to VCAM-1 by FACS analysis. It is filed as cell-based. A digest of the protocol:
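α4β1-positive Jurkat cells were incubated with recombinant soluble VCAM-1, and binding of this ligand was measured by flow cytometry (FACS).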

Data set [1] has as its system Ovis aries. Nature of the data set: Antiasthamatic activity in sheep asthma model assessed as prevention of carbachol-induced hyperresponsiveness at 1 mg/kg, po. Set-up: dose 1 mg/kg. The data set is classed as functional, organism-based.
For data set [2], the system named is Ovis aries. Nature of the data set: Antiasthamatic activity in sheep asthma model assessed as prevention of carbachol-induced hyperresponsiveness at 0.3 mg/kg, po. It is filed as functional, organism-based. Set-up: dose 0.3 mg/kg.
A short description of data set [3]: Bioavailability in Sprague-Dawley rat at 10 mg/kg, iv and po. Conditions: in vivo. It is filed as ADME, organism-based. In a few lines: (§1)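 Male rats in each arm; the compound was given at 10 mg/kg both intravenously and orally, with parameters taken from these two arms.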
Data set [4] in a line: Half life in Sprague-Dawley rat at 10 mg/kg, iv and po. It is filed as ADME, organism-based. Set-up: dose 10 mg/kg, route oral. Conditions: in vivo. In a few lines: as §1
For another data set, the system named is Rattus norvegicus. Nature of the data set: Volume of distribution in Sprague-Dawley rat at 10 mg/kg, iv and po. It is filed as ADME, organism-based. Set-up: dose 10 mg/kg, route oral. The following applies: in vivo. In a few lines:
as §1

Data set [5] is described as follows: Bioavailability in Beagle dog at 3 mg/kg, iv and 10 mg/kg, po. It is filed as ADME, organism-based, Canis lupus familiaris. The following applies: in vivo. A digest of the protocol: (§2)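 Male dogs in each arm; the intravenous arm used 3 mg/kg and the oral arm 10 mg/kg.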
Data set [6] can be described thus: Clearance in Beagle dog at 3 mg/kg, iv and 10 mg/kg, po. It is filed as ADME, organism-based, Canis lupus familiaris. The following applies: in vivo. A digest of the protocol:
as §2

A short description of data set [7]: Half life in Beagle dog at 3 mg/kg, iv and 10 mg/kg, po. The data set is classed as ADME, organism-based, Canis lupus familiaris. The following applies: in vivo. In a few lines: as §2
Data set [8] is described as follows: Volume of distribution in Beagle dog at 3 mg/kg, iv and 10 mg/kg, po. It is filed as ADME, organism-based, Canis lupus familiaris. Conditions: in vivo. A digest of the protocol:
as §2

A short description of data set [9]: Bioavailability in cynomolgus monkey at 3 mg/kg, iv and 10 mg/kg, po. The data set is classed as ADME, organism-based, Macaca fascicularis. The following applies: in vivo. In a few lines:
(§3)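 Male monkeys in each arm; the compound was given at 3 mg/kg intravenously and at 10 mg/kg orally.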

Data set [10] in a line: Clearance in cynomolgus monkey at 3 mg/kg, iv and 10 mg/kg, po. The following applies: in vivo. It is filed as ADME, organism-based, Macaca fascicularis. A digest of the protocol: as §3
Data set [11] is described as follows: Half life in cynomolgus monkey at 3 mg/kg, iv and 10 mg/kg, po. It is filed as ADME, organism-based, Macaca fascicularis. The following applies: in vivo. A digest of the protocol:
as §3

Data set [12] is described as follows: Volume of distribution in cynomolgus monkey at 3 mg/kg, iv and 10 mg/kg, po. It is filed as ADME, organism-based, Macaca fascicularis. Conditions: in vivo. A digest of the protocol:
as §3

Data set [13] in a line: Oral bioavailability in Sprague-Dawley rat at 10 mg/kg. The data set is classed as ADME, organism-based. The following applies: in vivo.
Data set [14] in a line: Drug excretion in Sprague-Dawley rat bile at 10 mg/kg, po. The data set is classed as ADME, organism-based. Conditions: read-out: Activity. Set-up: dose 10 mg/kg, route oral.
Data set [15] relates to Ovis aries. Nature of the data set: Antiasthamatic activity in po dosed sheep asthma model assessed as prevention of carbachol-induced early phase hyperresponsiveness. The data set is classed as functional. Conditions: read-out: MED.
In data set [16] the test system is Ovis aries. Nature of the data set: Antiasthamatic activity in po dosed sheep asthma model assessed as prevention of carbachol-induced late phase hyperresponsiveness. It is filed as functional. Conditions: read-out: MED.

Sequence of Integrin alpha-4/beta-1 (P05556 whole entry): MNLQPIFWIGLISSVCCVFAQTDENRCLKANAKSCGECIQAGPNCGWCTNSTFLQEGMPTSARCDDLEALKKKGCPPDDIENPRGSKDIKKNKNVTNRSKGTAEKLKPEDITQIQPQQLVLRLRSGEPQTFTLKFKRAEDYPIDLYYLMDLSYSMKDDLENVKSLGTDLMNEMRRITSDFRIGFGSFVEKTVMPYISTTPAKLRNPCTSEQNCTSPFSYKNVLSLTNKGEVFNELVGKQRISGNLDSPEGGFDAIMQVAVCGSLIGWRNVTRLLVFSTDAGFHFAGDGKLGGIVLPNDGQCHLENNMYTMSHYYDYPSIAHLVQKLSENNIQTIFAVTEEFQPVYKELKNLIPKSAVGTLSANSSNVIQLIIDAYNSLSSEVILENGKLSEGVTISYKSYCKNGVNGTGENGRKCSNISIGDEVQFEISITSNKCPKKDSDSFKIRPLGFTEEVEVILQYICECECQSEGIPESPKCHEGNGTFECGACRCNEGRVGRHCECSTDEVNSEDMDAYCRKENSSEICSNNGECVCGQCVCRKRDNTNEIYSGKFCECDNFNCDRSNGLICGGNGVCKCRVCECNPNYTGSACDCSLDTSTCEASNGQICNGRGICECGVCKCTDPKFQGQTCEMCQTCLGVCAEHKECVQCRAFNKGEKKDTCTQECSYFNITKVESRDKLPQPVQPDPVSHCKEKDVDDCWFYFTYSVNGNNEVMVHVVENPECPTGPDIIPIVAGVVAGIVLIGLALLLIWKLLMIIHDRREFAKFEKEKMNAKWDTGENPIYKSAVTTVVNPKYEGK
Sequence of Integrin alpha-4/beta-1 (P13612 whole entry): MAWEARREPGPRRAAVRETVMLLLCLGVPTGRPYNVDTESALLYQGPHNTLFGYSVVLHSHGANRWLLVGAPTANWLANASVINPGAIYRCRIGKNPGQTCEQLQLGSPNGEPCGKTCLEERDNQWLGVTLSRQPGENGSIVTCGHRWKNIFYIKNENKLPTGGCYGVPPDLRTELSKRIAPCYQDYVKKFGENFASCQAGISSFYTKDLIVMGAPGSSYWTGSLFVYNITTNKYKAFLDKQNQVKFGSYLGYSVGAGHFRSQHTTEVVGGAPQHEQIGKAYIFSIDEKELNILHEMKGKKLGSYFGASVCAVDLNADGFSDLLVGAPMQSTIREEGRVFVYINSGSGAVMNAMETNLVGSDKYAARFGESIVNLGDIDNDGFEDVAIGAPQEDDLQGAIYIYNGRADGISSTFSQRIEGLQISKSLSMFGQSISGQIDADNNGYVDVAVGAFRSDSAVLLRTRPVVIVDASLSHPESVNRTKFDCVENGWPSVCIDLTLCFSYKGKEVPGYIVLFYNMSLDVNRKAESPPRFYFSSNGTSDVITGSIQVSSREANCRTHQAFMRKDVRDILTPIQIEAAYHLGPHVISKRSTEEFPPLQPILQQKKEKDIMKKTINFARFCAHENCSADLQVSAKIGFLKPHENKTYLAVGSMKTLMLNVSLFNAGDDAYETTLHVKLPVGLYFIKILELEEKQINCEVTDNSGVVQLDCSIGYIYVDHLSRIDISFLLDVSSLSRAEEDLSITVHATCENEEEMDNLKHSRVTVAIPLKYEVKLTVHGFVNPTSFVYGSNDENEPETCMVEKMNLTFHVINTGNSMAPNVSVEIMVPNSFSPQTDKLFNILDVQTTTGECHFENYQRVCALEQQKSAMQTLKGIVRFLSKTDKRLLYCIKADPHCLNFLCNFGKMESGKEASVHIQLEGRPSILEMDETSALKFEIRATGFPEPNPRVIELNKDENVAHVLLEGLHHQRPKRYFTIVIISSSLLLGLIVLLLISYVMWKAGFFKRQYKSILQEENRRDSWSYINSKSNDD

Molecule `CN(C)C(=O)Oc1ccc(C[C@H](Nc2ncncc2-c2ccccc2)C(=O)O)cc1` yielded an IC50 at Integrin alpha-4/beta-1 of 0.3 µM.

At Integrin alpha-4/beta-1, `Cc1ccsc1-c1cncnc1N[C@@H](Cc1ccc(OC(=O)N(C)C)cc1)C(=O)O` gave an IC50 of 0.005 µM.

Turning to `CCN(CC)c1ncc(-c2c(C)noc2C)c(N[C@@H](Cc2ccc(OC(=O)N(C)C)cc2)C(=O)O)n1`, the result in the data set on Ovis aries [1] was Active. Besides, in the data set on Ovis aries [2], the outcome was inactive. Further, the bioavailability in data set [3] stood at 19%; in [5] it was 59%; in [9], 16%. In addition, the half-life in data set [4] is 1.4 h; in [7] it was 0.9 h; in data set [11], 1.1 h. For the same molecule, the Vd in the data set on Rattus norvegicus was 0.346 L/kg; in data set [8], 0.524 L/kg; in data set [12], 1.29 L/kg. Besides, the clearance was 0.404 L/h/kg in [6] and 0.808 L/h/kg in data set [10].

`CN(C)C(=O)Oc1ccc(C[C@H](Nc2ncncc2-c2cccc(Cl)c2Cl)C(=O)O)cc1` had a half-maximal inhibitory concentration (IC50) against Integrin alpha-4/beta-1 of 0.077 µM.

`CN(C)C(=O)Oc1ccc(C[C@H](Nc2ncncc2-c2ccncc2)C(=O)O)cc1`: the IC50 against Integrin alpha-4/beta-1 was 0.085 µM.

In turn, `Cc1ccccc1-c1cnc(N(C)C2CCN(C)CC2)nc1N[C@@H](Cc1ccc(OC(=O)N(C)C)cc1)C(=O)O` yielded an IC50 against Integrin alpha-4/beta-1 of 0.068 µM.

For the molecule `CN(C)C(=O)Oc1ccc(C[C@H](Nc2ncncc2-c2cccnc2)C(=O)O)cc1`, half-maximal inhibition on Integrin alpha-4/beta-1 (IC50) required 0.13 µM.

Turning to `Cc1ccccc1-c1cnc(N(C)C)nc1N[C@@H](Cc1ccc(OC(=O)N(C)C)cc1)C(=O)O`, the IC50 at Integrin alpha-4/beta-1 stood at 0.029 µM.

At Integrin alpha-4/beta-1, `Cc1noc(C)c1-c1cncnc1N[C@@H](Cc1ccc(OC(=O)N(C)C)cc1)C(=O)O` came in with a concentration for half-maximal inhibition (IC50) of less than 0.001 µM.

At Integrin alpha-4/beta-1, `CN(C)C(=O)Oc1ccc(C[C@H](Nc2ncncc2-c2ccccc2F)C(=O)O)cc1` had an IC50 of 0.018 µM.

`Cc1ccccc1-c1cnc(N(C)C2CC2)nc1N[C@@H](Cc1ccc(OC(=O)N(C)C)cc1)C(=O)O` returned an IC50 on Integrin alpha-4/beta-1 of 0.02 µM.

The molecule `Cc1ccccc1-c1cncnc1N[C@@H](Cc1ccc(OC(=O)N(C)C)cc1)C(=O)O` gave an IC50 at Integrin alpha-4/beta-1 of 0.025 µM.

Molecule `Cc1ccccc1-c1cnc(N(C)C2CCCCC2)nc1N[C@@H](Cc1ccc(OC(=O)N(C)C)cc1)C(=O)O` displayed a half-inhibitory concentration (IC50) against Integrin alpha-4/beta-1 of 0.02 µM. In data set [13], this molecule yielded a bioavailability of 26%. Moreover, in data set [14], the dose excreted is less than 3%. Further, the minimal effective dose in the data set with Ovis aries [15] and in the data set on Ovis aries [16] was 10 mg/kg in each case.

On to `CN(C)C(=O)Oc1ccc(C[C@H](NC(=O)c2ccccc2)C(=O)O)cc1`, for which the IC50 against Integrin alpha-4/beta-1 stood at 0.13 µM.

Turning to `CCN(CC)c1ncc(-c2ccccc2C)c(N[C@@H](Cc2ccc(OC(=O)N(C)C)cc2)C(=O)O)n1`, the IC50 at Integrin alpha-4/beta-1 came out at 0.0057 µM.

On to `Cc1ccccc1-c1cnc(N(C)CC(C)C)nc1N[C@@H](Cc1ccc(OC(=O)N(C)C)cc1)C(=O)O`, for which the IC50 at Integrin alpha-4/beta-1 came out at 0.007 µM.

`COc1ccccc1-c1cncnc1N[C@@H](Cc1ccc(OC(=O)N(C)C)cc1)C(=O)O` gave an IC50 against Integrin alpha-4/beta-1 of 0.016 µM.

In turn, `CN(C)C(=O)Oc1ccc(C[C@H](Nc2ncncc2-c2c(F)cccc2F)C(=O)O)cc1` came in with an IC50 at Integrin alpha-4/beta-1 of 0.027 µM.

On Integrin alpha-4/beta-1, `CCCN(CC)c1ncc(-c2ccccc2C)c(N[C@@H](Cc2ccc(OC(=O)N(C)C)cc2)C(=O)O)n1` gave a half-inhibitory concentration (IC50) of 0.0049 µM.

With `Cc1ccccc1-c1cnc(N(C)c2ccc(Cl)cc2)nc1N[C@@H](Cc1ccc(OC(=O)N(C)C)cc1)C(=O)O`, the IC50 against Integrin alpha-4/beta-1 came out at 0.107 µM.

The molecule `CCN(C)c1ncc(-c2ccccc2C)c(N[C@@H](Cc2ccc(OC(=O)N(C)C)cc2)C(=O)O)n1` gave an IC50 on Integrin alpha-4/beta-1 of 0.0053 µM.

With `Cc1cc(C)c(-c2cncnc2N[C@@H](Cc2ccc(OC(=O)N(C)C)cc2)C(=O)O)c(C)c1`, the IC50 on Integrin alpha-4/beta-1 is 0.1 µM.

On Integrin alpha-4/beta-1, `CN(C)C(=O)Oc1ccc(C[C@H](Nc2ncncc2-c2cccs2)C(=O)O)cc1` returned an IC50 of 0.016 µM.

For `CN(C)C(=O)Oc1ccc(C[C@H](Nc2ncnc3ccccc23)C(=O)O)cc1`, the IC50 on Integrin alpha-4/beta-1 was 0.19 µM.

Take `Cc1ccccc1-c1cnc(N2CCCCC2)nc1N[C@@H](Cc1ccc(OC(=O)N(C)C)cc1)C(=O)O`: half-maximal inhibition against Integrin alpha-4/beta-1 (IC50) was put at 0.032 µM.

Regarding `CN(C)C(=O)Oc1ccc(C[C@H](Nc2ncncc2-c2ccc[nH]2)C(=O)O)cc1`, the half-maximal inhibitory concentration (IC50) on Integrin alpha-4/beta-1 worked out at 0.075 µM.

For the molecule `CN(C)C(=O)Oc1ccc(C[C@H](Nc2ncncc2-c2ccccc2C(F)(F)F)C(=O)O)cc1`, the midpoint of inhibition against Integrin alpha-4/beta-1, the IC50, lay at 0.09 µM.

On to `Cc1ccccc1-c1cnc(N(C)C2CCC2)nc1N[C@@H](Cc1ccc(OC(=O)N(C)C)cc1)C(=O)O`, for which the IC50 on Integrin alpha-4/beta-1 came out at 0.01 µM.

For `CN(C)C(=O)Oc1ccc(C[C@H](Nc2ncncc2-c2cccc([N+](=O)[O-])c2)C(=O)O)cc1`, on Integrin alpha-4/beta-1, the IC50 was 0.18 µM.

In the case of `CN(C)C(=O)Oc1ccc(C[C@H](Nc2nc(N(C)C3CCCCC3)nc3ccccc23)C(=O)O)cc1`, at Integrin alpha-4/beta-1, inhibition was half-maximal at 0.008 µM (IC50).
